The target of assay [1] is Histamine H2 receptor (Cavia porcellus) (UniProt P47747). The assay can be described thus: Antagonist activity was measured for histamine H2-receptor in guinea pig atrium; 486 uM/L. The class given is functional, tissue-based. To be noted: Cardiac atrium. The procedure, abridged: (§1)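 Guinea pig right atrium in vitro, propranolol (0.5 μM) present. Test compounds given up to 486 μM against histamine (0.2–781 μM). Any active compound was run at three dose levels (five observations).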

The target of assay [2] is Histamine H1 receptor (Cavia porcellus) (UniProt P31389). The assay can be described thus: In vitro agonist activity against histamine H1-receptor in guinea pig ileum in the presence of atropine (0.5 uM) relative to histamine; -ve; <0.1% of histamine (781 uM/L). The class given is functional, tissue-based. The procedure, abridged: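 Isolated guinea pig ileum with atropine (0.5 μM) present. Agonist activity assayed up to 781 μM (0.1% histamine). Activity relative to histamine taken from cumulative dose–response curves. A 2+2 parallel assay was run for one compound.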

Assay [3] addresses Histamine H2 receptor (Cavia porcellus) (UniProt P47747). The assay can be described thus: Agonist activity was measured for histamine H2-receptor in guinea pig atrium; -ve; <0.1% of histamine (781 uM/L). To be noted: Cardiac atrium. The class given is functional, tissue-based.
Assay [4] has as its target Histamine H2 receptor (Rattus norvegicus) (UniProt P25102). The assay can be described thus: In vivo agonist activity against histamine H2-receptor in lumen-perfused stomach of atropinized (1 mg/kg) anesthetized rat gastric secretion at 256 ug/kg; -ve. The class given is functional, organism-based. The essentials:
(§2)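 Urethane-anesthetized rat, atropinized (1 mg kg⁻¹), lumen-perfused stomach, acid output. Single intravenous doses of compound matched against histamine doses (0.5–1 μM kg⁻¹). Potency relative to histamine compared on peak responses.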

Assay [5] has the same target. The assay can be described thus: In vivo antagonist activity against histamine H2-receptor in lumen-perfused stomach of atropinized (1 mg/kg) anesthetized rat gastric secretion at 128 ug/kg; -ve. The format is functional, organism-based.
The target of assay [6] is Histamine H1 receptor (Cavia porcellus) (UniProt P31389). The assay can be described thus: In vitro antagonist activity against histamine H1-receptor in guinea pig ileum in the presence of atropine (0.5 uM). The format is functional, tissue-based. The procedure, abridged: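 Isolated guinea pig ileum with atropine (0.5 μM) present. Antagonism measured against histamine (0.1–109 μM)-stimulated contraction. Cumulative dose–response curves plotted for active compounds at three dose levels (nine observations).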

Assay [7] has the same target. The assay can be described thus: In vitro agonist activity against histamine H1-receptor in guinea pig ileum in the presence of atropine (0.5 uM) relative to histamine. The class given is functional, tissue-based. The procedure, abridged:
(§3)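 Isolated guinea pig ileum contraction with atropine (0.5 μM). Agonism tested up to 781 μM (0.1% histamine). Relative activity came from cumulative dose–response curves; one compound was run as a 2+2 parallel assay.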

In assay [8] the target is Histamine H2 receptor (Rattus norvegicus) (UniProt P25102). The assay can be described thus: In vivo agonist activity against histamine H2-receptor in lumen-perfused stomach of atropinized (1 mg/kg) anesthetized rat gastric secretion. The format is functional, organism-based. The essentials: as §2
The target is the same in assay [9]. The assay can be described thus: In vivo antagonist activity against histamine H2-receptor in lumen-perfused stomach of atropinized (1 mg/kg) anesthetized rat gastric secretion at 256 ug/kg; -ve. The class given is functional, organism-based.
The target in assay [10] is Histamine H2 receptor (Cavia porcellus) (UniProt P47747). The assay can be described thus: Antagonist activity was measured for histamine H2-receptor in guinea pig atrium; -ve. To be noted: Cardiac atrium. The class given is functional, tissue-based. The essentials: as §1
In assay [11] the target is Histamine H2 receptor (Rattus norvegicus) (UniProt P25102). The assay can be described thus: In vivo agonist activity against histamine H2-receptor in lumen-perfused stomach of atropinized (1 mg/kg) anesthetized rat gastric secretion at 187 ug/kg; -ve. The class given is functional, organism-based. The procedure, abridged:
as §2

For assay [12], the target named is Histamine H1 receptor (Cavia porcellus) (UniProt P31389). The assay can be described thus: In vitro agonist activity against histamine H1-receptor in guinea pig ileum in the presence of atropine (0.5 uM) relative to histamine. The format is functional, tissue-based. The procedure, abridged:
as §3

Assay [13] deals with Histamine H2 receptor (Cavia porcellus) (UniProt P47747). The assay can be described thus: Agonist activity was measured for histamine H2-receptor in guinea pig atrium. The format is functional, tissue-based. To be noted: Cardiac atrium.
Assay [14] deals with Histamine H2 receptor (Rattus norvegicus) (UniProt P25102). The assay can be described thus: In vivo antagonist activity against histamine H2-receptor in lumen-perfused stomach of atropinized (1 mg/kg) anesthetized rat gastric secretion at 187 ug/kg; weak inhibition. The format is functional, organism-based. Conditions: filed as antagonist.
Assay [15] deals with Histamine H1 receptor (Cavia porcellus) (UniProt P31389). The assay can be described thus: In vitro agonist activity against histamine H1 receptor in guinea pig ileum in the presence of atropine (0.5 uM) relative to histamine; -ve; <0.1% of histamine (781 uM/L). The format is functional, tissue-based. The essentials: as §3
In assay [16] the target is Histamine H2 receptor (Cavia porcellus) (UniProt P47747). The assay can be described thus: Antagonist activity was measured for histamine H2-receptor in guinea pig atrium. The format is functional, tissue-based. To be noted: Cardiac atrium. The procedure, abridged: as §1
Assay [17] addresses Histamine H2 receptor (Rattus norvegicus) (UniProt P25102). The assay can be described thus: In vivo agonist activity against histamine H2-receptor in lumen-perfused stomach of atropinized (1 mg/kg) anesthetized rat gastric secretion at 128 ug/kg; -ve. The format is functional, organism-based. The procedure, abridged:
as §2

Assay [18] addresses Histamine H1 receptor (Cavia porcellus) (UniProt P31389). The assay can be described thus: In vitro antagonist activity against histamine H1 receptor in guinea pig ileum in the presence of atropine (0.5 uM). The class given is functional, tissue-based. The procedure, abridged:
(§4)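 Guinea pig ileum in vitro with atropine (0.5 μM) present. Compounds tested against histamine-stimulated contraction (histamine 0.1–109 μM). Cumulative dose–response curves plotted for active compounds at three dose levels (nine observations); pA2 derived.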

Assay [19] concerns the target Histamine H2 receptor (Rattus norvegicus) (UniProt P25102). The assay can be described thus: In vivo antagonist activity against histamine H2-receptor in lumen-perfused stomach of atropinized (1 mg/kg) anesthetized rat gastric secretion at 512 ug/kg; -ve. The format is functional, organism-based.
The target is the same in assay [20]. The assay can be described thus: In vivo agonist activity against histamine H2-receptor in lumen-perfused stomach of atropinized (1 mg/kg) anesthetized rat gastric secretion at 512 ug/kg; -ve. The format is functional, organism-based. The procedure, abridged:
as §2

Assay [21] concerns the target Histamine H2 receptor (Cavia porcellus) (UniProt P47747). The assay can be described thus: Agonist activity was measured for histamine H2-receptor in guinea pig atrium. The class given is functional, tissue-based. Conditions: Cardiac atrium.
In assay [22] the target is Histamine H1 receptor (Cavia porcellus) (UniProt P31389). The assay can be described thus: In vitro antagonist activity against histamine H1-receptor in guinea pig ileum in the presence of atropine (0.5 uM). The format is functional, tissue-based. The procedure, abridged: as §4
Assay [23] concerns the target Histamine H2 receptor (Cavia porcellus) (UniProt P47747). The assay can be described thus: Antagonist activity was measured for histamine H2-receptor in guinea pig atrium; -ve; 486 uM/L. Conditions: Cardiac atrium. The format is functional, tissue-based. The essentials: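 Isolated guinea pig right atrium with propranolol (0.5 μM) present. Compounds tested as antagonists against histamine (0.2–781 μM) at up to 486 μM. Active compounds run at three dose levels (five observations).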

In assay [24] the target is Histamine H2 receptor (Rattus norvegicus) (UniProt P25102). The assay can be described thus: In vivo agonist activity against histamine H2-receptor in lumen-perfused stomach of atropinized (1 mg/kg) anesthetized rat gastric secretion at 64 ug/kg; -ve. The format is functional, organism-based. The essentials:
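In vivo, urethane-anaesthetised rat given atropine (1 mg kg⁻¹), lumen-perfused stomach, acid secretion as read-out. Compounds given intravenously as single doses and matched against single histamine doses (0.5–1 μM kg⁻¹).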

Molecules are shown by their SMILES. The source made the active and inactive calls. The rule behind the calls is not given here. Where only a bound is given, the exact number is not on record here.

Histamine H1 receptor (Cavia porcellus), sequence (P31389 whole entry): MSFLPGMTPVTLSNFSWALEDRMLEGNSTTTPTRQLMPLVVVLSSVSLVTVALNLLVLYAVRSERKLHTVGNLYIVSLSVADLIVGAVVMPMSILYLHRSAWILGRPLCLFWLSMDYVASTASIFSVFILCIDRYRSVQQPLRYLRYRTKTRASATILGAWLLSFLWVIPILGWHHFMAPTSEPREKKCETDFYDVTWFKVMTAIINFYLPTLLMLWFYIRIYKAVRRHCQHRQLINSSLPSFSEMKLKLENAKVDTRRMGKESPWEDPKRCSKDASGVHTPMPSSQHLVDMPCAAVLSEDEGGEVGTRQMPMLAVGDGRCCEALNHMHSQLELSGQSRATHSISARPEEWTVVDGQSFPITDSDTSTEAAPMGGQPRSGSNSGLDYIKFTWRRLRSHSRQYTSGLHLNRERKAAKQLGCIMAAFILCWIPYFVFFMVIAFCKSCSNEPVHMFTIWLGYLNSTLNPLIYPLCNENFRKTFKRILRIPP
Histamine H2 receptor (Cavia porcellus), sequence (P47747 whole entry, the tested form may be a part): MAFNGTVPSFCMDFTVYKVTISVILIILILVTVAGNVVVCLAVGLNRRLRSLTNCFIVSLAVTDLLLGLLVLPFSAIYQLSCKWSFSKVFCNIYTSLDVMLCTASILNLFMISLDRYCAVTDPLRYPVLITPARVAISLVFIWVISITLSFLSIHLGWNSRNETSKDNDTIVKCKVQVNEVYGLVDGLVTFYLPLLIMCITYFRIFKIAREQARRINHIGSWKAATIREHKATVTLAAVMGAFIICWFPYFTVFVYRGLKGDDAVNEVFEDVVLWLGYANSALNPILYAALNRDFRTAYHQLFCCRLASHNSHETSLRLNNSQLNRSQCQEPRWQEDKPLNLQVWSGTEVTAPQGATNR
Histamine H2 receptor (Rattus norvegicus), sequence (P25102 whole entry, the tested form may be a part): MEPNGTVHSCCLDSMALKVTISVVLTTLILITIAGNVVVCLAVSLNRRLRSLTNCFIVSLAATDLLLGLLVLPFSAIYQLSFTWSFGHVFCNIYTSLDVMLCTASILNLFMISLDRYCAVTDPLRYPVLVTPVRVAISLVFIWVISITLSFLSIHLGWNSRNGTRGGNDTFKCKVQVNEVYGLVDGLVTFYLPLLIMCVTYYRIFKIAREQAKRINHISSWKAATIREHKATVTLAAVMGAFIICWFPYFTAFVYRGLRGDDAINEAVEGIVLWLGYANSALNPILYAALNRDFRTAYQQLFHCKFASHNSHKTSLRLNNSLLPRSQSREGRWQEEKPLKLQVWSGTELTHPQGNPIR

In the case of `NCCc1cncn1Cc1ccccc1`, the Antagonist activity was less than 3.3 in assay [1] and 3.6 pA2 in assay [6]. Also, the Agonist activity result in assay [2], in [3] and in [4] was “inactive” each time. Moreover, the Antagonist activity result in [5] was “inactive”.

In turn, `NCCc1cn(Cc2ccccc2)cn1` had an Antagonist activity in [1] of less than 3.3. The Agonist activity was determined as 0.4 in assay [7] and 3 in assay [8]. Besides, the Agonist activity result in [3] was “inactive”. The Antagonist activity entry in [9] was “inactive”.

The compound `NCCc1c[nH]c(Cc2ccccc2)n1` displayed an Antagonist activity in assay [10] of less than 3.3. In addition, the Agonist activity entry in assay [11] and in [3] was “inactive” throughout. For the same compound, the Agonist activity in assay [7] was 2.3. For the same compound, the Antagonist activity result in assay [5] was “inactive”.

In the case of `c1ccc(CNCCc2c[nH]cn2)cc1`, the Agonist activity in [12] was found to be 0.4; in assay [13] it was 0.7; in assay [8], 0.5. Moreover, the Antagonist activity in assay [1] was less than 3.3; in assay [14], “Partial antagonist”.

In the case of `NCCc1ncn(Cc2ccccc2)c1Cc1ccccc1`, the Agonist activity entry in assay [15], in [17] and in assay [3] was “inactive” throughout. Besides, the figures for the Antagonist activity in assay [16] and in [18] were 4.35 and 4.7 pA2, respectively. In addition, the Antagonist activity entry in [5] was “inactive”.

As to `NCC(Cc1ccccc1)c1c[nH]cn1` (centres undefined), the Antagonist activity entry in assay [19] was “inactive”. Besides, the Agonist activity is 0.1 in assay [12] and 1 in [21]. Further, the Antagonist activity in assay [1] is less than 3.3; in assay [22], 4 pA2. Also, in assay [20], the Agonist activity entry is “inactive”.

For the compound `NCCc1[nH]cnc1Cc1ccccc1`, the Agonist activity entry in assay [2], in assay [24] and in assay [3] was “inactive” throughout. Also, the Antagonist activity in assay [23] was less than 3.3; in assay [6], 4.4 pA2. In [5], the Antagonist activity result is “inactive”.

These data come from ChEMBL document CHEMBL1122180, “Potential histamine H2-receptor antagonists. 4. Benzylhistamines” (J Med Chem, 1982).
